Measurements: ChEMBL document CHEMBL5620421, “2,6-Disubstituted 7-(naphthalen-2-ylmethyl)-7H-purines as a new class of potent antitubercular agents inhibiting DprE1” (Eur J Med Chem, 2023)

Legend:
Assay type in all cases: functional
Conditions in all cases: time 14-21 day
[1] = test system: Mycobacterium tuberculosis; experiment: (§1) Antimycobacterial activity against isoniazid/ethambutol/rifampin/streptomycin/amikacin/gentamicin/clofazimine/ofloxacin resistant MDR/XDR clinical isolate Mycobacterium tuberculosis PRAHA 131 assessed as inhibition of mycobacterial growth measured after 14 to 21 days of incubation by Sulas semisynthetic medium based assay
How it was run: (§2)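 Clinical MDR/XDR M. tuberculosis isolates were tested by the Sula's semisynthetic medium micromethod. Compounds in DMSO at 1000 to 0.5 μmol/L, in twofold-type steps. Incubation at 37 °C, read at 14 and 21 days. MIC99 is the lowest concentration inhibiting >99% of growth. Drug resistance or susceptibility of each isolate is to amikacin, clofazimine, gentamicin, ofloxacin, streptomycin and the others listed.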

[2] = test system: Mycobacterium tuberculosis; experiment: as §1, with “4” for “131”; how it was run: as §2
[3] = test system: Mycobacterium tuberculosis; experiment: as §1, with “8666/2010” for “PRAHA 131”; how it was run: as §2
[4] = test system: Mycobacterium tuberculosis; experiment: as §1, with “1” for “131”; how it was run: as §2
[5] = test system: Mycobacterium tuberculosis; experiment: as §1, with “7357/1998” for “PRAHA 131”; how it was run: as §2
[6] = test system: Mycobacterium tuberculosis; experiment: as §1, with “9449/2007” for “PRAHA 131”; how it was run: as §2
[7] = test system: Mycobacterium tuberculosis; experiment: as §1, with “234/2005” for “PRAHA 131”; how it was run: as §2

Compound	MIC99 [1] [µM]	MIC99 [2] [µM]	MIC99 [3] [µM]	MIC99 [4] [µM]	MIC99 [5] [µM]	MIC99 [6] [µM]	MIC99 [7] [µM]
NCC[C@H](O)C(=O)N[C@@H]1C[C@H](N)[C@@H](O[C@H]2O[C@H](CN)[C@@H](O)[C@H](O)[C@H]2O)[C@H](O)[C@H]1O[C@H]1O[C@H](CO)[C@@H](O)[C@H](N)[C@H]1O [AMIKACIN]	> 32						
CC1COc2c(N3CCN(C)CC3)c(F)cc3c(=O)c(C(=O)O)cn1c23 (stereo not given) [OFLOXACIN]		> 16					
CO[C@H]1/C=C/O[C@@]2(C)Oc3c(C)c(O)c4c(O)c(c(/C=N/N5CCN(C)CC5)c(O)c4c3C2=O)NC(=O)/C(C)=C\C=C\[C@H](C)[C@H](O)[C@@H](C)[C@@H](O)[C@@H](C)[C@H](OC(C)=O)[C@@H]1C [RIFAMPIN]	> 8	> 8	> 8	> 8	> 8	> 8	> 8
CN[C@@H]1[C@H](O[C@H]2[C@H](O[C@H]3[C@H](O)[C@@H](O)[C@H](N=C(N)N)[C@@H](O)[C@@H]3N=C(N)N)O[C@@H](C)[C@]2(O)C=O)O[C@@H](CO)[C@H](O)[C@H]1O [STREPTOMYCIN]	> 32	> 32	> 32		> 32	> 32	
GENTAMICIN	> 8						
